Shown are actives, neighbours in structure and some others; about 1.7% of the full set was active somewhere.
LMPTP inh = LMPTP phosphatase inhibitors, primary screen, biochemical, fluorescence intensity, uHTS | Low molecular weight phosphotyrosine protein phosphatase (Homo sapiens), P24666 | recombinant LMPTP-A, OMFP fluorogenic substrate | inhibition, % at 20 µM | hit rate 0.22% among 360,000 | AID 651560, 2012;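 active = compounds that cut the enzyme signal by at least half of the control window in the single-dose screen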;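 also: plate controls were DMSO wells with enzyme plus substrate for no effect and substrate without enzyme for full effect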
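Assay system: LMPTP-A enzyme. Input: 0.625 nM LMPTP-A final. Probe or stimulus: 400 µM OMFP. Compound dosing: single 20 µM dose. Schedule: 50 min dark incubation at room temperature. Detection: fluorescence intensity of OMFP turnover product. Read-out: percent inhibition versus substrate-only and uninhibited controls. Benchmarks: no-enzyme low control, uninhibited high control.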
Scp-1 inhibitor = Scp-1 phosphatase inhibitors, primary screen, biochemical, colorimetric, uHTS; Carboxy-terminal domain RNA polymerase II polypeptide A small phosphatase 1 (Homo …; Recombinant Scp1, phosphopeptide, malachite green phosphate absorbance; inhibition, % at 20 µM; hit rate 0.88% among 340,000; AID 493091, 2011;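 active = inhibition above about 50% at 20 µM, limit read from the data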;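 also: plate controls were DMSO wells with enzyme for no effect and wells lacking enzyme for full effect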
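assay system = SCP-1 phosphatase catalytic domain, residues 76-261 | buffer or medium = 50 mM Tris acetate pH 5.5, 0.005% Tween-20, 10 mM MgCl2 | incubation = enzyme reaction 45 min at room temperature, colour 5 min, stabilisation 30 min | signal = Phosphate-binding colour reagent, absorbance read at 630 nm | measure = % inhibition at 20 µM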
STEP block = STEP phosphatase inhibitors, primary screen, biochemical, fluorescence intensity, uHTS. recombinant STEP, OMFP fluorogenic substrate. inhibition, % at 20 µM. hit rate 0.25% among 360,000. AID 588621, 2011;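 active = inhibition at 20 µM, scaled per plate between control wells, above about 37%, limit read from the data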;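 also: 0% = DMSO with enzyme and substrate and 100% = substrate only without enzyme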
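Measure: Control-normalized % inhibition with plate pattern correction | Test system: STEP phosphatase, cell-free reaction | Medium: pH 6.0 Bis-Tris with DTT and Tween 20 | Technique: Fluorescence, 480/540 nm | Times: Reaction 20 min, ambient temperature | Doses: Single compound dose of 20 µM, 1% DMSO final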
DNMT1 inh = human DNMT1 methyltransferase inhibitors, primary screen, biochemical, molecular beacon, fluorescence, HinP1I cleavage, uHTS. DNA (cytosine-5)-methyltransferase 1 (Homo sapiens), P26358. inhibition (reported as % activation of signal), % at 10 µM. hit rate 0.83% among 360,000. AID 588458, 2011; in the data active = inhibition above about 50%
Target sequence (P26358 504-1616 limits assumed): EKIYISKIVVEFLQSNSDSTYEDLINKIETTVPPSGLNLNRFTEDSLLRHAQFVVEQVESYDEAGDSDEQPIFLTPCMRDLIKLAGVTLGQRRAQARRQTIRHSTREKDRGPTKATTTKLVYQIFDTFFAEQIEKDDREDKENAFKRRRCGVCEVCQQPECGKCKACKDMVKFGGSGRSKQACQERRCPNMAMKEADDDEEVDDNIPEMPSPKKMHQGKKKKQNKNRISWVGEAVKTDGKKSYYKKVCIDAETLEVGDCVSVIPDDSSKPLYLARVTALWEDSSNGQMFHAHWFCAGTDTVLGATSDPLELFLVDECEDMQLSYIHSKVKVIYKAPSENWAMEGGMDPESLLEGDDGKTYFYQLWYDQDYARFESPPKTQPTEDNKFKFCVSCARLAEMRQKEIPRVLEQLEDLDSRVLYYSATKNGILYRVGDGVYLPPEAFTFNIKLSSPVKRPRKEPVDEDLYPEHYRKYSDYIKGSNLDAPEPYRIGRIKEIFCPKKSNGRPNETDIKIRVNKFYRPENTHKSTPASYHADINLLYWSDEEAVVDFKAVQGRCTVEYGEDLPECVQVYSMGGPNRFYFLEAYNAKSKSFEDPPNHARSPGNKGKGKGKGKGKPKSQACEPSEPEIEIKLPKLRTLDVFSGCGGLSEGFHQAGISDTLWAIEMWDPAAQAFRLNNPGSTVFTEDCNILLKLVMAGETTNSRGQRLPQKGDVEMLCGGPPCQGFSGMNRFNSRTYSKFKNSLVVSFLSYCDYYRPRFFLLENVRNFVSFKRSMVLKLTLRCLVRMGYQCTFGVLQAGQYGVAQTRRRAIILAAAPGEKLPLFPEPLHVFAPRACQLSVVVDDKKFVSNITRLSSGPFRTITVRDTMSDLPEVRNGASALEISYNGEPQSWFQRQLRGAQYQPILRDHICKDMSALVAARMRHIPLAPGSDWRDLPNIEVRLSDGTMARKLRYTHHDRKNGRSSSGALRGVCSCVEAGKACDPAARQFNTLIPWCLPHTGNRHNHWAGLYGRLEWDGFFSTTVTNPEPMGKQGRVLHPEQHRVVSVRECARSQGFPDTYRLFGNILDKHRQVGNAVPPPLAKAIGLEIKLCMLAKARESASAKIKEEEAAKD
SUMO1 PPI mod = modulators of SUMO1 protein-protein interactions, primary screen, biochemical, uHTS; Small ubiquitin-related modifier 1 (Homo sapiens), P63165; SUMO1 binding to a labelled peptide, TR-FRET, 1 h; inhibition, % at 20 µM; hit rate 0.33% among 360,000; AID 602429, 2012; in the data active = inhibition above about 37%
Starred values were filed as active, the others as inactive.

CCOc1ccccc1CNc1ccc(O)cc1 was read as LMPTP inh 11, Scp-1 inhibitor -4, STEP block 4, DNMT1 inh 17 and SUMO1 PPI mod 69*.
Screening Cc1cccc(N2C(=O)c3cccc4c(N)ccc(c34)C2=O)c1 returned LMPTP inh -8, Scp-1 inhibitor 0, STEP block -115, DNMT1 inh 75* and SUMO1 PPI mod -107.
CN(C)CCNc1cccc2sc3ccc(O)cc3c(=O)c12 was read as LMPTP inh 1, STEP block 1, DNMT1 inh 56* and SUMO1 PPI mod -37.
Screening Cc1cc(NC(=O)CSc2nc(=O)cc(N)n2-c2ccc(C)c(C)c2)no1 returned LMPTP inh -2, Scp-1 inhibitor 1, STEP block 0, DNMT1 inh 2 and SUMO1 PPI mod 0.
For COc1cc2c(ccc3cc(OC)c(OC)c(O)c32)cc1O the results were LMPTP inh 62*, Scp-1 inhibitor 69*, STEP block 53*, DNMT1 inh 85* and SUMO1 PPI mod 34.
For COc1ccc(COC(=O)C2=C(C)NC(=O)NC2c2ccc(OC)cc2)cc1 (configuration not stated) the results were LMPTP inh 0, Scp-1 inhibitor -5, STEP block -1, DNMT1 inh -1 and SUMO1 PPI mod -2.
O=C(Nc1ccccc1N1CCCC1)c1cccc(-c2cc3ccccc3oc2=O)c1 was read as LMPTP inh 3, Scp-1 inhibitor -2, STEP block 8, DNMT1 inh 3 and SUMO1 PPI mod -2.
COCCCNC(=O)C[C@H]1C[C@H](C(=O)N(C(C)C)C(C)C)[C@@]2(C)c3[nH]c4cc(CCC(=O)N(C)C)ccc4c3CCN2C1=O was read as LMPTP inh -2, Scp-1 inhibitor 4, STEP block -2, DNMT1 inh 7 and SUMO1 PPI mod 0.
Cc1nn2c(CN(C(=O)CN3CCOCC3)c3ccccc3)nnc2c2ccccc12 was read as LMPTP inh -2, Scp-1 inhibitor -8, STEP block -2, DNMT1 inh 1 and SUMO1 PPI mod 4.
Screening O=C(NN=Cc1cc(Br)c(O)c(Br)c1)c1ccccc1NS(=O)(=O)c1cccs1 returned LMPTP inh -2, Scp-1 inhibitor -16, STEP block 7, DNMT1 inh 8 and SUMO1 PPI mod 13.
`Cc1[nH]c2ccccc2c1/C=C/c1cc[n+](C)cc1` gave LMPTP inh 6, Scp-1 inhibitor 34, STEP block -4, DNMT1 inh 8 and SUMO1 PPI mod -85.
C=CCn1c(SCC(=O)c2ccc(O)c(O)c2)nnc1-c1cccnc1 was read as LMPTP inh 24, Scp-1 inhibitor 72*, STEP block 7, DNMT1 inh 11 and SUMO1 PPI mod 13.
Screening COc1cc(C(CC(=O)N2CCCC2)c2c(OC)cc(OC)c3c(-c4ccccc4)cc(=O)oc23)cc(OC)c1OC (configuration not stated) returned LMPTP inh 3, Scp-1 inhibitor 29, STEP block 2, DNMT1 inh 31 and SUMO1 PPI mod -13.
`CCc1ccc(N=C2NC(=O)/C(=C/c3cc(Br)c(OCC(=O)O)c(OC)c3)S2)cc1` gave LMPTP inh 59*, Scp-1 inhibitor 28, STEP block 97*, DNMT1 inh 37 and SUMO1 PPI mod 18.
Screening O=[N+]([O-])c1nn(-c2cccc(Cl)c2)n(O)c1=NCc1cccnc1 returned LMPTP inh 0, Scp-1 inhibitor 9, STEP block 0, DNMT1 inh 0 and SUMO1 PPI mod 43*.
`O=C(NN1C(=O)/C(=C/C=C/c2ccccc2)SC1=S)c1ccncc1` gave LMPTP inh 4, Scp-1 inhibitor -1, STEP block 0, DNMT1 inh 1 and SUMO1 PPI mod 53*.
`Cc1[nH]n(-c2ccccc2)c(=O)c1CCO` gave LMPTP inh 0, Scp-1 inhibitor 3, STEP block -1, DNMT1 inh 1 and SUMO1 PPI mod -3.
`O=C(COC(=O)c1nc(Cl)ccc1Cl)Nc1ccc2[nH]c(=O)[nH]c2c1` gave LMPTP inh 0, Scp-1 inhibitor -1, STEP block 2, DNMT1 inh 8 and SUMO1 PPI mod 63*.
O=C(Nc1c2ccccc2nc2ccccc12)C(Cl)(Cl)Cl was read as LMPTP inh 11, Scp-1 inhibitor 3, STEP block 3, DNMT1 inh 51* and SUMO1 PPI mod -9.
`CC(=O)Nc1ccc(S(=O)(=O)N2CCN(c3ccc(C(C)=O)cc3)CC2)cc1` gave LMPTP inh -1, STEP block -1, DNMT1 inh 0 and SUMO1 PPI mod 4.
For O=C1CCCC(O)=C1N=Nc1cccc(C(=O)O)c1 the results were LMPTP inh 5, Scp-1 inhibitor 61*, STEP block 5, DNMT1 inh 43 and SUMO1 PPI mod 1.
For CSCCOC(=O)c1[nH]c2c(c1C)C(=O)CC(c1ccco1)C2 (configuration not stated) the results were LMPTP inh 22, Scp-1 inhibitor 75*, STEP block 0, DNMT1 inh 29 and SUMO1 PPI mod 4.
COc1ccc2c(c1O)Cc1ccccc1C2=O was read as LMPTP inh -1, Scp-1 inhibitor -3, STEP block 2, DNMT1 inh -24 and SUMO1 PPI mod 55*.
For O=c1cc2oc3cc(O)c(O)cc3c(-c3ccccc3O)c-2cc1O the results were LMPTP inh 67*, Scp-1 inhibitor 31, STEP block 2, DNMT1 inh 110* and SUMO1 PPI mod 6.
`CCOc1cc(CNc2ccc(O)cc2)ccc1OCc1ccc(Cl)cc1Cl` gave LMPTP inh 22, Scp-1 inhibitor -2, STEP block 16, DNMT1 inh 80* and SUMO1 PPI mod 52*.
Screening Cc1cccc(C(=O)Oc2ccc(/C=N/NC(=O)c3ccc(O)cc3)cc2)c1 returned LMPTP inh 2, Scp-1 inhibitor -7, STEP block 0, DNMT1 inh -5 and SUMO1 PPI mod -2.
`N#Cc1c(N2CCN(c3ccc(F)cc3)CC2)nc(N)c2c(N)nc3c(c12)CC(=O)N3C1CC1` gave LMPTP inh 4, Scp-1 inhibitor -2, STEP block 9, DNMT1 inh -21 and SUMO1 PPI mod 18.
Screening O=C1C=C(c2ccc3c(c2)OCO3)C[C@@H](c2ccc3c(c2)OCO3)C1 returned LMPTP inh 1, Scp-1 inhibitor 6, STEP block 0, DNMT1 inh 6 and SUMO1 PPI mod -4.
For C=CCNc1nc2c(c(=O)[nH]c(=O)n2C)n1CC(O)COc1ccc2ccccc2c1 (configuration not stated) the results were LMPTP inh -3, Scp-1 inhibitor 0, STEP block 0, DNMT1 inh 14 and SUMO1 PPI mod 30.

Screening results as filed in PubChem.
